ChEMBL document CHEMBL1146093, “Identification of ellagic acid as potent inhibitor of protein kinase CK2: a successful example of a virtual screening application” (J Med Chem, 2006)
pIC50, pKi: −log10 of the molar value.

Assays:
[1] = Inhibition of rat liver CK2
Method in brief: (§1)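 Each kinase's activity was measured by a method given in the Supporting Information. IC50 values are means of at least three independent experiments, with SEM never above 15%.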

[2] = Inhibition of rat liver CK1; method in brief: as §1
[3] = target: cAMP-dependent protein kinase (PKA) (Homo sapiens, UniProt P22694+P17612+P22612); assay: Inhibition of PKA; assay type: protein assay; method in brief: as §1
[4] = target: Glycogen synthase kinase-3 beta (Homo sapiens, UniProt P49841); assay: Inhibition of human recombinant GSK3-beta; method in brief: as §1
[5] = target: Dual specificity tyrosine-phosphorylation-regulated kinase 1A (Homo sapiens, UniProt Q13627); assay: Inhibition of human recombinant DYRK1a; method in brief: as §1
[6] = target: Tyrosine-protein kinase CSK (Rattus norvegicus, UniProt P32577); assay: Inhibition of rat spleen CSK; assay type: tissue-based; method in brief: as §1
[7] = target: Tyrosine-protein kinase Lyn (Rattus norvegicus, UniProt Q07014); assay: Inhibition of rat spleen Lyn; assay type: tissue-based; method in brief: as §1
[8] = target: Tyrosine-protein kinase SYK (Rattus norvegicus, UniProt Q64725); assay: Inhibition of rat spleen SYK; assay type: tissue-based; method in brief: as §1
[9] = target: Tyrosine-protein kinase Fgr (Rattus norvegicus, UniProt Q6P6U0); assay: Inhibition of rat spleen FGR; assay type: tissue-based; method in brief: as §1
[10] = target: NPM/ALK (Nucleophosmin/ALK tyrosine kinase receptor) (Homo sapiens, UniProt Q9UM73); assay: Inhibition of NPM-ALK; assay type: protein assay; method in brief: as §1
[11] = target: Proto-oncogene tyrosine-protein kinase receptor Ret (Homo sapiens, UniProt P07949); assay: Inhibition of RET; method in brief: as §1
[12] = target: T1, Receptor-type tyrosine-protein kinase FLT3 (Homo sapiens, UniProt P36888); assay: Inhibition of FLT3; method in brief: as §1
T1 sequence (P36888 whole entry): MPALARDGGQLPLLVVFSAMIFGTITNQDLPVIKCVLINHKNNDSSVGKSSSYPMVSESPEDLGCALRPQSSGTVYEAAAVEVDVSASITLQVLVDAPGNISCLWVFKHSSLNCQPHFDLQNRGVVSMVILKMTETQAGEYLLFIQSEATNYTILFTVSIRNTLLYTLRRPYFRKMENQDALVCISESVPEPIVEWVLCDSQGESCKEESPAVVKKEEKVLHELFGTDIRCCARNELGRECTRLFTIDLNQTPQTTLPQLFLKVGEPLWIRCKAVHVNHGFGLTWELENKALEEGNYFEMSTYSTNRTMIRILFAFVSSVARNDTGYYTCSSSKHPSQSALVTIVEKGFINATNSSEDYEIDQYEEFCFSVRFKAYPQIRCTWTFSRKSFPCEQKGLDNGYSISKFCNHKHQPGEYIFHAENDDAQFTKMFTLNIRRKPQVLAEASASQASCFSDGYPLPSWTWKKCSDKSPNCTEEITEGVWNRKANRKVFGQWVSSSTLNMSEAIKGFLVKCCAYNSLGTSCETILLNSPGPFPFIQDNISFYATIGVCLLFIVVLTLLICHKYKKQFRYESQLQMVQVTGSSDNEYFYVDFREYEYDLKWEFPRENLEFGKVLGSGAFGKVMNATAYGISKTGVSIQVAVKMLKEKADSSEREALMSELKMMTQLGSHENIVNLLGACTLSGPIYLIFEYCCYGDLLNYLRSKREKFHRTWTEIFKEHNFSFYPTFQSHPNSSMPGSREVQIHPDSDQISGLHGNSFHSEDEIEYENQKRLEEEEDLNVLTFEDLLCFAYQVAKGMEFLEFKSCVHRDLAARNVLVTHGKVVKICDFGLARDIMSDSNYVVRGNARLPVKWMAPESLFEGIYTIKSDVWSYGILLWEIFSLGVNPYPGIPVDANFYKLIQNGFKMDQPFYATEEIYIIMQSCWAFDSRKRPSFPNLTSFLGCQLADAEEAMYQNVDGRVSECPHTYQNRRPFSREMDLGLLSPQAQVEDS

[13] = target: T2, NPM/ALK (Nucleophosmin/ALK tyrosine kinase receptor) (Homo sapiens) (UniProt Q9UM73+P06748); assay: Antiproliferative activity against SUDHL1 expressing NPM-ALK by MTT assay; assay type: functional; conditions: concentration not given here
Method in brief: (§2)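 MTT viability in ALCL lines cultured 48 h with or without compound at 5-100 × 10^-6 M. Viability is expressed relative to DMSO-treated control cells, set at 1.0. Values are means of triplicate cultures.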

FEPD = assay: Antiproliferative activity against FEPD by MTT assay; assay type: functional, Homo sapiens; method in brief: as §2
[14] = target: T2, NPM/ALK (Nucleophosmin/ALK tyrosine kinase receptor) (Homo sapiens); assay: Antiproliferative activity against KARPAS299 expressing NPM-ALK by MTT assay; assay type: functional; conditions: concentration not given here; method in brief: as §2
[15] = target: T2, NPM/ALK (Nucleophosmin/ALK tyrosine kinase receptor) (Homo sapiens); assay: Antiproliferative activity against SR786 expressing NPM-ALK by MTT assay; assay type: functional; conditions: concentration not given here; method in brief: as §2

T2 sequence (P06748 whole entry partner): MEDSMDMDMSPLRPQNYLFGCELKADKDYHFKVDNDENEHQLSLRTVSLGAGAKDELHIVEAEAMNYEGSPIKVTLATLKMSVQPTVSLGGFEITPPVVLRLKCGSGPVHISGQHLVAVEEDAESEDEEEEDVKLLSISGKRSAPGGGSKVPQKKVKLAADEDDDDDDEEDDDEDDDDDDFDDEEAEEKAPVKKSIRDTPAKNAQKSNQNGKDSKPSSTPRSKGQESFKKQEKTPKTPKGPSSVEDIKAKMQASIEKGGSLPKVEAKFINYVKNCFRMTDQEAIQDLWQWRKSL
T2 sequence (Q9UM73 19-1620 limits assumed): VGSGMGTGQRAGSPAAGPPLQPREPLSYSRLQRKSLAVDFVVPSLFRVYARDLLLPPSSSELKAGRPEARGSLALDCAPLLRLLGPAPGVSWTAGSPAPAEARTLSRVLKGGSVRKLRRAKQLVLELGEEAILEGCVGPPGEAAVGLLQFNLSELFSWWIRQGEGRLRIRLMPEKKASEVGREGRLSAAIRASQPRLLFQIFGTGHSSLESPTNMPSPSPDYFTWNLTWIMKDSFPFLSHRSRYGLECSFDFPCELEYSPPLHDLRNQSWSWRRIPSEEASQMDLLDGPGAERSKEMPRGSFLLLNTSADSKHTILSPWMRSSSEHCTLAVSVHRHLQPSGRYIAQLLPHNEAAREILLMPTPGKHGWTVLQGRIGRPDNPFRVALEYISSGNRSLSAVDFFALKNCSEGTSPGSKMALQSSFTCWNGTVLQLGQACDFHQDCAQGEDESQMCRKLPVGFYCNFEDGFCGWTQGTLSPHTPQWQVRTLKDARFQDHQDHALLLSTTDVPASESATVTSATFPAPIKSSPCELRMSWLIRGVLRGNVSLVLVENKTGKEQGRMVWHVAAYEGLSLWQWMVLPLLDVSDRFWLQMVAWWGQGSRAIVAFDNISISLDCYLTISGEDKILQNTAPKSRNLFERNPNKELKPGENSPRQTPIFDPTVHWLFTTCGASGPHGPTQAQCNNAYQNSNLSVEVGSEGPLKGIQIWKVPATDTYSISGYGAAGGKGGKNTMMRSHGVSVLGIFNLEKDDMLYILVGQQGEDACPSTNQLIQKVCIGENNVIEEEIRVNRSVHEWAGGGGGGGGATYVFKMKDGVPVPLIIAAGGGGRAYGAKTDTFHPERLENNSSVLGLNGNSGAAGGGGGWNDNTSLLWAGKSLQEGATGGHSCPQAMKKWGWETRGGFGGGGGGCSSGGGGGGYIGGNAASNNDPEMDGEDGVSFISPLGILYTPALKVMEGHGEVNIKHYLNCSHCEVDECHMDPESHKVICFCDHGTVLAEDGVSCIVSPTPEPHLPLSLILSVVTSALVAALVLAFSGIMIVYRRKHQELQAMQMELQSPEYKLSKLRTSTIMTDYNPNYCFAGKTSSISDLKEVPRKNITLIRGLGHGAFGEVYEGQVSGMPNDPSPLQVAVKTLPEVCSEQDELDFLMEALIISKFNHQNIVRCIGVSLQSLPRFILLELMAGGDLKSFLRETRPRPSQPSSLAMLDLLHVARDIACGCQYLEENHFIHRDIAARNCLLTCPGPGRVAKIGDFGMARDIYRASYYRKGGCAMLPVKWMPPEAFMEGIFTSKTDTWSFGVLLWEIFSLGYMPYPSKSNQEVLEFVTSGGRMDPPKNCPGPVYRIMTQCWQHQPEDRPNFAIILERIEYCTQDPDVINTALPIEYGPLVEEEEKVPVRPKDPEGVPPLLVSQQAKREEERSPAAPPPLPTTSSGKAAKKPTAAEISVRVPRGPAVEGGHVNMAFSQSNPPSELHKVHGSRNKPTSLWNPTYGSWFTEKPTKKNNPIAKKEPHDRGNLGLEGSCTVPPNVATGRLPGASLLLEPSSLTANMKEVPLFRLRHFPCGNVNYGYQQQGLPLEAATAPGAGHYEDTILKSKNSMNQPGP
Tyrosine-protein kinase SYK, sequence (Q64725 whole entry): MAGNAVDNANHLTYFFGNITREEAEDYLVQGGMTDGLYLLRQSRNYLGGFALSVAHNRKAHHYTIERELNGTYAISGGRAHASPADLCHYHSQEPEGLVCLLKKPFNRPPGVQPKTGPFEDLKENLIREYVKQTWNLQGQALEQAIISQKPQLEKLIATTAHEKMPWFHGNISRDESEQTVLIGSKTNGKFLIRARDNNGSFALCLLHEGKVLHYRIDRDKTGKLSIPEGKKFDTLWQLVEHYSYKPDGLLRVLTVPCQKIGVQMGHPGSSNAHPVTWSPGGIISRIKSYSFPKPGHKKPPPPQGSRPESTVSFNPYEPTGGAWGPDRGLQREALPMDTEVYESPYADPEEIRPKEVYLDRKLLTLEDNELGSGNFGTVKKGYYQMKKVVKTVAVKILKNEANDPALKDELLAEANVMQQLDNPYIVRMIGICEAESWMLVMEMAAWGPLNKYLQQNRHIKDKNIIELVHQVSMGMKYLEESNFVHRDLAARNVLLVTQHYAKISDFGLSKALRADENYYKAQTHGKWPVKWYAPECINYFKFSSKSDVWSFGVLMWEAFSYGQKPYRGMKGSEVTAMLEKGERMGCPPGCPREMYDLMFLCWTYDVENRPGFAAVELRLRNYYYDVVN
Proto-oncogene tyrosine-protein kinase receptor Ret, sequence (P07949 whole entry): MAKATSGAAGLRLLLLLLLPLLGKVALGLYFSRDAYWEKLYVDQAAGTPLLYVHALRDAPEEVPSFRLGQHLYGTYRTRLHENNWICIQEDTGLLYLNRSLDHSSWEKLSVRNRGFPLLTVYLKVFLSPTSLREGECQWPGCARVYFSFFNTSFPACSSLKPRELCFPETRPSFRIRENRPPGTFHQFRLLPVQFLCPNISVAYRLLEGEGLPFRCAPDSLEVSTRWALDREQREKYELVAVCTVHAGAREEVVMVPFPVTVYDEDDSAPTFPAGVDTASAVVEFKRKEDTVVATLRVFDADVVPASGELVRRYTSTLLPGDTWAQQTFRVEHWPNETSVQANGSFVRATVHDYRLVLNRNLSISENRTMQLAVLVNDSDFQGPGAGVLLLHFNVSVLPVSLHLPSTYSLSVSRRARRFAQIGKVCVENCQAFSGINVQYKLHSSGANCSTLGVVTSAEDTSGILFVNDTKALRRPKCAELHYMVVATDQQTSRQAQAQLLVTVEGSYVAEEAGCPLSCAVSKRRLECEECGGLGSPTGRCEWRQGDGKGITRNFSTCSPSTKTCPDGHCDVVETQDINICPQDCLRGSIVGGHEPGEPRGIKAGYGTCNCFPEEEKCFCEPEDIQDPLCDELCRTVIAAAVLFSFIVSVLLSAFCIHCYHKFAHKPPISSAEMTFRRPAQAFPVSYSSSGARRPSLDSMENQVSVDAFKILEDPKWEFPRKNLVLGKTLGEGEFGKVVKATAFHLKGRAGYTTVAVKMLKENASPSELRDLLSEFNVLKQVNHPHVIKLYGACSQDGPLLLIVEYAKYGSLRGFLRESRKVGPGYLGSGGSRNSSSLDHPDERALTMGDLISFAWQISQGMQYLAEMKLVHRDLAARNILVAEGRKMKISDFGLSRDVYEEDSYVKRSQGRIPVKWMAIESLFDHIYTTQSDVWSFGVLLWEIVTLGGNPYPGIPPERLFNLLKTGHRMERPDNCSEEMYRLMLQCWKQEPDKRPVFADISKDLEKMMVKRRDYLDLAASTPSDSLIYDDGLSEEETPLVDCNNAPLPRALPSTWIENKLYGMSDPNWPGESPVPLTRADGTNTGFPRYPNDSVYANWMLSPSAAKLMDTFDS
Glycogen synthase kinase-3 beta, sequence (P49841 whole entry): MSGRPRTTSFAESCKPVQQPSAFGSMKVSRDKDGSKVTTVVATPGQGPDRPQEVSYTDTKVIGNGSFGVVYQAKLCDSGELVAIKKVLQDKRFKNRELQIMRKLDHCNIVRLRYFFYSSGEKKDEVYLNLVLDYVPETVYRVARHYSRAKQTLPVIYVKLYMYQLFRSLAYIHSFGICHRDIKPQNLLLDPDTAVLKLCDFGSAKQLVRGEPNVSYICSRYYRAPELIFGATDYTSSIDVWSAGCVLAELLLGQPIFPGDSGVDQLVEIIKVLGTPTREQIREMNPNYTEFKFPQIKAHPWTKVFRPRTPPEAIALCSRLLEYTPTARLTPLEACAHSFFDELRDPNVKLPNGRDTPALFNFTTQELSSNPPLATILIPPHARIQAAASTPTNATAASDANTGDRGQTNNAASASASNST
Tyrosine-protein kinase Lyn, sequence (Q07014 whole entry): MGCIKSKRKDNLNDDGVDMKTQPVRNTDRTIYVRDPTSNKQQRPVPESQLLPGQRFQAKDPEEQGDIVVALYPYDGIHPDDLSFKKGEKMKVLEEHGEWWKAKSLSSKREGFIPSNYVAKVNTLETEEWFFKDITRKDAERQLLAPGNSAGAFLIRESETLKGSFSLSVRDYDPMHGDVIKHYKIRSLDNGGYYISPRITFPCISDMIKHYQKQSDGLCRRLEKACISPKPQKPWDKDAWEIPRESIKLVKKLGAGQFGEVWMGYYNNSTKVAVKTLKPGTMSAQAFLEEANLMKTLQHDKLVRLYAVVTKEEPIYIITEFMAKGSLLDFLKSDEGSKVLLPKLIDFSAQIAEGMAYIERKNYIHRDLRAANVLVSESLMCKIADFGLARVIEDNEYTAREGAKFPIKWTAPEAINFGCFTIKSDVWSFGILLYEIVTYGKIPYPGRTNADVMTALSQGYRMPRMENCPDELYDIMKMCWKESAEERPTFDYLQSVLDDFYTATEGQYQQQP
Tyrosine-protein kinase CSK, sequence (P32577 whole entry): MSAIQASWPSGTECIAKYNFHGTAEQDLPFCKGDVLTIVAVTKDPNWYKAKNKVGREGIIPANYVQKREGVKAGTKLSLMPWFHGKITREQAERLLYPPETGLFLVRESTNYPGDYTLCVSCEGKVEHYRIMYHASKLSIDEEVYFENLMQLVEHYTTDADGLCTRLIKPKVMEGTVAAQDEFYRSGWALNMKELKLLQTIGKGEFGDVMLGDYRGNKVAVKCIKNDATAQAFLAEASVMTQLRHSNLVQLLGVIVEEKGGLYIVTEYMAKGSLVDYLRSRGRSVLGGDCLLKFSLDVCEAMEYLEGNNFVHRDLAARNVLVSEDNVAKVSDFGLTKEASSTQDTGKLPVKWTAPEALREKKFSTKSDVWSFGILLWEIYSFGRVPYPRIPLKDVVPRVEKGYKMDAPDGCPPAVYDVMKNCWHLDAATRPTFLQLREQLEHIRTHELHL

Compound: O=c1oc2c(O)c(O)cc3c(=O)oc4c(O)c(O)cc1c4c23 [ELLAGIC ACID]
- pIC50 [1]: 7.40
- pKi [1]: 7.70
- pIC50 [2]: 4.89
- IC50 [3]: 3.5 µM
- pIC50 [4]: 5.12
- pIC50 [5]: < 4.40
- pIC50 [6]: < 4.40
- pIC50 [7]: 5.54
- pIC50 [8]: 5.37
- pIC50 [9]: 5.03
- pIC50 [10]: < 4.40
- pIC50 [11]: < 4.40
- pIC50 [12]: < 4.40
- inhibition [13]: 85%
- Inhibition (FEPD): 70%
- inhibition [14]: 60%
- inhibition [15]: 40%
